For 18 compounds, Concentration results are on record in ChEMBL document CHEMBL1122663, “Oligonucleotide structural parameters that influence binding of 5'-O-triphosphoadenylyl-(2'----5')-adenylyl-(2'----5')-adenosine to the 5'-O-triphosphoadenylyl-(2'----5')-adenylyl-(2'----5')-adenosine dependent endoribonuclease: chain length, phosphorylation state, and heterocyclic base” (J Med Chem, 1984).

The target of assay [1] is T1, 2-5A-dependent ribonuclease (Mus musculus) (UniProt Q05921).
T1 sequence (whole entry): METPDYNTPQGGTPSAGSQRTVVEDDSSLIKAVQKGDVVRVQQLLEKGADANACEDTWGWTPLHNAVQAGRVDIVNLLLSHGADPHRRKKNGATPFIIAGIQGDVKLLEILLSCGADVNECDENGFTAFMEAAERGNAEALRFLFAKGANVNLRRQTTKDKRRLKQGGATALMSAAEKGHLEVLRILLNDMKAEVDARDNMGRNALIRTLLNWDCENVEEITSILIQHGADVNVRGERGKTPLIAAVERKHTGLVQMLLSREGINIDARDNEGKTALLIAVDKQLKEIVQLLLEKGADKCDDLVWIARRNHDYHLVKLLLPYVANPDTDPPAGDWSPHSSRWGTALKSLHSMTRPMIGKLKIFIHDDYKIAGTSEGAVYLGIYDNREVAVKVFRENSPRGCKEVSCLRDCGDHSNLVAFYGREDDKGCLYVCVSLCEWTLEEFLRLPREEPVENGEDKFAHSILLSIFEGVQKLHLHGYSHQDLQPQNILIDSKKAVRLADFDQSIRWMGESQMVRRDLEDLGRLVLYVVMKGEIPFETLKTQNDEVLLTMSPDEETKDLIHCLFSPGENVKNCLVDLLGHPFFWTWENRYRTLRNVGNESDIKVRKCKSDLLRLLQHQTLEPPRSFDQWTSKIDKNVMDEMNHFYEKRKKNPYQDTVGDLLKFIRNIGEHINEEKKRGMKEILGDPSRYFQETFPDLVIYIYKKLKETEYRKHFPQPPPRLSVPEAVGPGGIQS
Put plainly: Molar concentration needed to give 50% prevention of 2-5A (Adenosine dependent endoribonuclease).

Assay [2] addresses T1, 2-5A-dependent ribonuclease (Mus musculus). Put plainly: Molar concentration required to displace 50% of the radiolabeled probe from 2-5A (Adenosine dependent endoribonuclease) in endonuclease-nitrocellulose complex. Summed up: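 Radiobinding assay of Knight et al. on the 2-5A-dependent endoribonuclease from mouse L cells. Oligomer is added against the radiolabeled probe ppp5'A2'p5'A2'p5'A2'p5'A3'[³²P]p5'C3'p. The value is the oligomer concentration that prevents 50% of the added probe from binding the endonuclease.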

Some results are limits rather than exact numbers.

As for `O=P(O)(O)OP(=O)(O)OP(=O)(O)OCC1OC(n2cnc3c(O)ncnc32)C(OP(=O)(O)OCC2OC(n3cnc4c(O)ncnc43)C(OP(=O)(O)OC[C@H]3OC(n4cnc5c(O)ncnc54)[C@H](O)[C@@H]3O)C2O)C1O` (some centres undefined), the Concentration in assay [1] was above 0.00013; in assay [2], 2.6e-07.
With `Nc1ncnc2c1ncn2C1OC(CO)C(O)C1OP(=O)(O)OC[C@H]1OC(n2cnc3c(N)ncnc32)[C@H](O)[C@@H]1O` (some centres undefined), the Concentration in assay [1] was above 0.001.
`Nc1ncnc2c1ncn2[C@@H]1O[C@H](COP(=O)(O)O[C@@H]2[C@H](O)[C@@H](COP(=O)(O)O[C@@H]3[C@H](O)[C@@H](COP(=O)(O)OP(=O)(O)OP(=O)(O)O)O[C@H]3n3cnc4c(N)ncnc43)O[C@H]2n2cnc3c(N)ncnc32)[C@@H](O)[C@H]1O` had a Concentration in assay [2] of 5e-10.
Same read-out and setting: next, `Nc1ncnc2c1ncn2[C@@H]1O[C@H](COP(=O)(O)O[C@@H]2[C@H](O)[C@@H](COP(=O)(O)O)O[C@H]2n2cnc3c(N)ncnc32)[C@@H](O)[C@H]1OP(=O)(O)O`: 4e-07.
Turning to `O=P(O)(O)OC[C@H]1OC(n2cnc3c(O)ncnc32)[C@H](OP(=O)(O)OC[C@H]2OC(n3cnc4c(O)ncnc43)[C@H](OP(=O)(O)OC[C@H]3OC(n4cnc5c(O)ncnc54)[C@H](O)[C@@H]3O)[C@@H]2O)[C@@H]1O` (some centres undefined), the Concentration in assay [1] was above 0.0001; in assay [2] it was 3.3e-06.
The like results for `Nc1ncnc2c1ncn2C1O[C@H](COP(=O)(O)O[C@H]2C(n3cnc4c(N)ncnc43)O[C@H](COP(=O)(O)O[C@H]3C(n4cnc5c(N)ncnc54)O[C@H](COP(=O)(O)O[C@H]4C(n5cnc6c(N)ncnc65)O[C@H](COP(=O)(O)O[C@H]5C(n6cnc7c(N)ncnc76)O[C@H](COP(=O)(O)O)[C@H]5O)[C@H]4O)[C@H]3O)[C@H]2O)[C@@H](O)[C@H]1O` (some centres undefined) were, in that order, 5e-07 and 9e-10.
The like results for `Nc1ncnc2c1ncn2[C@@H]1O[C@H](COP(=O)(O)O[C@@H]2[C@H](O)[C@@H](COP(=O)(O)O[C@@H]3[C@H](O)[C@@H](COP(=O)(O)O)O[C@H]3n3cnc4c(N)ncnc43)O[C@H]2n2cnc3c(N)ncnc32)[C@@H](O)[C@H]1O` (stereo in doubt; 2) were, in that order, 1e-06 and 8e-10.
Take `Nc1ncnc2c1ncn2[C@@H]1O[C@H](COP(=O)(O)O[C@@H]2[C@H](O)[C@@H](COP(=O)(O)O[C@@H]3[C@H](O)[C@@H](COP(=O)(O)O[C@@H]4[C@H](O)[C@@H](CO)O[C@H]4n4cnc5c(N)ncnc54)O[C@H]3n3cnc4c(N)ncnc43)O[C@H]2n2cnc3c(N)ncnc32)[C@@H](O)[C@H]1O`: the Concentration in assay [1] was 1e-05; in assay [2], 2.2e-08.
Compound `Nc1ncnc2c1ncn2C1O[C@H](COP(=O)(O)O[C@H]2C(n3cnc4c(N)ncnc43)O[C@H](COP(=O)(O)O[C@H]3C(n4cnc5c(N)ncnc54)O[C@H](COP(=O)(O)O[C@H]4C(n5cnc6c(N)ncnc65)O[C@H](COP(=O)(O)O[C@H]5C(n6cnc7c(N)ncnc76)O[C@H](COP(=O)(O)O[C@H]6C(n7cnc8c(N)ncnc87)O[C@H](CO)[C@H]6O)[C@H]5O)[C@H]4O)[C@H]3O)[C@H]2O)[C@@H](O)[C@H]1O` (some centres undefined) returned a Concentration in assay [2] of 1.3e-08.
As for `Nc1ccn(C2O[C@H](COP(=O)(O)O[C@H]3C(n4ccc(N)nc4=O)O[C@H](COP(=O)(O)O[C@H]4C(n5ccc(N)nc5=O)O[C@H](COP(=O)(O)O)[C@H]4O)[C@H]3O)[C@@H](O)[C@H]2O)c(=O)n1` (some centres undefined), the values for the Concentration in assay [1] and in assay [2] were above 0.0001 and 3.3e-06, respectively.
On to `Nc1ncnc2c1ncn2[C@@H]1O[C@H](COP(=O)(O)O[C@@H]2[C@H](O)[C@@H](COP(=O)(O)O)O[C@H]2n2cnc3c(N)ncnc32)[C@@H](OP(=O)(O)O)[C@H]1O`, for which the Concentration in assay [2] came to 4e-06.
As to `Nc1ncnc2c1ncn2[C@@H]1O[C@H](COP(=O)(O)O[C@@H]2[C@H](O)[C@@H](COP(=O)(O)O[C@@H]3[C@H](O)[C@@H](COP(=O)(O)O[C@@H]4[C@H](O)[C@@H](COP(=O)(O)O)O[C@H]4n4cnc5c(N)ncnc54)O[C@H]3n3cnc4c(N)ncnc43)O[C@H]2n2cnc3c(N)ncnc32)[C@@H](O)[C@H]1O`, the Concentration in assay [1] stood at 1e-06; in assay [2], 7e-10.
The like results for `Nc1ncnc2c1ncn2C1O[C@H](COP(=O)(O)O[C@H]2C(n3cnc4c(N)ncnc43)O[C@H](COP(=O)(O)O[C@H]3C(n4cnc5c(N)ncnc54)O[C@H](COP(=O)(O)O[C@H]4C(n5cnc6c(N)ncnc65)O[C@H](COP(=O)(O)O[C@H]5C(n6cnc7c(N)ncnc76)O[C@H](CO)[C@H]5O)[C@H]4O)[C@H]3O)[C@H]2O)[C@@H](O)[C@H]1O` (some centres undefined) were, in that order, 7e-06 and 1.3e-08.
The like results for `Nc1ncnc2c1ncn2C1O[C@H](COP(=O)(O)O[C@H]2C(n3cnc4c(N)ncnc43)O[C@H](COP(=O)(O)O)[C@H]2O)[C@@H](O)[C@H]1O` (some centres undefined) were, in that order, above 0.0002 and 2e-05.
For `O=c1ccn(C2O[C@H](COP(=O)(O)O[C@H]3C(n4ccc(=O)[nH]c4=O)O[C@H](COP(=O)(O)O[C@H]4C(n5ccc(=O)[nH]c5=O)O[C@H](COP(=O)(O)O)[C@H]4O)[C@H]3O)[C@@H](O)[C@H]2O)c(=O)[nH]1` (some centres undefined) the same measures were above 0.0001 and 1.1e-06.
The compound `Nc1ncnc2c1ncn2[C@@H]1O[C@H](COP(=O)(O)O[C@@H]2[C@H](O)[C@@H](COP(=O)(O)O[C@@H]3[C@H](O)[C@@H](COP(=O)(O)O)O[C@H]3n3cnc4c(N)ncnc43)O[C@H]2n2cnc3c(N)ncnc32)[C@@H](O)[C@H]1O` (stereo in doubt; 11) registered a Concentration in assay [2] of 2e-09.
On the same count and under the same terms, as for `Nc1ncnc2c1ncn2C1O[C@H](COP(=O)(O)O[C@H]2C(n3cnc4c(N)ncnc43)O[C@H](COP(=O)(O)O[C@H]3C(n4cnc5c(N)ncnc54)O[C@H](COP(=O)(O)O[C@H]4C(n5cnc6c(N)ncnc65)O[C@H](COP(=O)(O)O[C@H]5C(n6cnc7c(N)ncnc76)O[C@H](COP(=O)(O)O[C@H]6C(n7cnc8c(N)ncnc87)O[C@H](COP(=O)(O)O)[C@H]6O)[C@H]5O)[C@H]4O)[C@H]3O)[C@H]2O)[C@@H](O)[C@H]1O` (some centres undefined), the figure is 1e-09.
On to `Nc1ncnc2c1ncn2[C@@H]1O[C@H](COP(=O)(O)O[C@@H]2[C@H](O)[C@@H](COP(=O)(O)O[C@@H]3[C@H](O)[C@@H](CO)O[C@H]3n3cnc4c(N)ncnc43)O[C@H]2n2cnc3c(N)ncnc32)[C@@H](O)[C@H]1O`, for which the Concentration in assay [1] was above 0.0001; in assay [2] it was 8e-07.
